Laboratory results reported in ChEMBL document CHEMBL1135939, “Studies on the synthesis and opioid agonistic activities of mitragynine-related indole alkaloids: discovery of opioid agonists structurally different from other opioid ligands” (J Med Chem, 2002).
Calls of active or inactive are those of the source. The rule behind the calls is not given here.

Key:
Cavia porcellus [1] = organism: Cavia porcellus; assay: Relative inhibitory activity expressed as the percentage of the maximum inhibition by the compound against that of morphine; type: functional
Cavia porcellus [2] = organism: Cavia porcellus; assay: % maximum inhibition is elicited when the response reaches plateau, calculated regarding electrically induced contraction in guinea pig ileum as 100%(P < 0.01); type: functional
Procedure, shortened: (§1)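 Ileum from male Dunkin-Hartley guinea pigs (300–400 g) in bath at 37 °C bubbled with 95% O2/5% CO2. Tissue suitability checked with acetylcholine 3 μM. Transmural stimulation at 0.2 Hz, 0.3 ms, supramaximal voltage, isotonic recording. Cumulative concentration–response curves over 100 pM–30 μM. Twitch height measured before and after drug. Mean ± SEM from five to six animals.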

Cavia porcellus [3] = organism: Cavia porcellus; assay: activity evaluated by its ability to inhibit the electrically induced twitch contraction in guinea pig ileum, which is reversed by naloxone (300 nM)(P < 0.001); type: functional; procedure, shortened: as §1
Cavia porcellus [4] = organism: Cavia porcellus; assay: Relative potency expressed as the percentage of the pD2 value against that of morphine; type: functional
Cavia porcellus [5] = organism: Cavia porcellus; assay: activity evaluated by its ability to inhibit the electrically induced twitch contraction in guinea pig ileum, which is reversed by naloxone (300 nM); non specific; type: functional; procedure, shortened: as §1
Cavia porcellus [6] = organism: Cavia porcellus; assay: Relative inhibitory activity expressed as the percentage of the maximum inhibition by the compound against that of morphine; non specific; type: functional
Cavia porcellus [7] = organism: Cavia porcellus; assay: % maximum inhibition is elicited when the response reaches plateau, calculated regarding electrically induced contraction in guinea pig ileum as 100%; non specific; type: functional; procedure, shortened: as §1
Cavia porcellus [8] = organism: Cavia porcellus; assay: Relative potency expressed as the percentage of the pD2 value against that of morphine; non specific; type: functional
Cavia porcellus [9] = organism: Cavia porcellus; assay: % inhibition of twitch contraction at 0.1 uM in electrically stimulated guinea pig ileum preparation; type: functional; procedure, shortened: as §1
Cavia porcellus [10] = organism: Cavia porcellus; assay: % maximum inhibition is elicited when the response reaches plateau, calculated regarding electrically induced contraction in guinea pig ileum as 100%; type: functional; procedure, shortened: as §1
Cavia porcellus [11] = organism: Cavia porcellus; assay: Relative inhibitory activity expressed as the percentage of the maximum inhibition by the compound against that of morphine; no effect; type: functional
Cavia porcellus [12] = organism: Cavia porcellus; assay: % maximum inhibition is elicited when the response reaches plateau, calculated regarding electrically induced contraction in guinea pig ileum as 100%; no effect; type: functional; procedure, shortened: as §1
Cavia porcellus [13] = organism: Cavia porcellus; assay: Relative potency expressed as the percentage of the pD2 value against that of morphine; no effect; type: functional
Cavia porcellus [14] = organism: Cavia porcellus; assay: activity evaluated by its ability to inhibit the electrically induced twitch contraction in guinea pig ileum, which is reversed by naloxone (300 nM); no effect; type: functional; procedure, shortened: as §1
Cavia porcellus [15] = organism: Cavia porcellus; assay: Effect of Corynantheidine (10 uM) on twitch contraction inhibited by Atropine (0.1 uM) in guinea pig; type: functional
[16] = molecular target: Mu-type opioid receptor (Cavia porcellus) (UniProt P97266); assay: Relative affinity evaluated for Opioid receptor mu 1
Procedure, shortened: (§2)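 From displacement Ki values in guinea pig brain membranes for μ ([3H]DAMGO), δ ([3H]DPDPE) and κ ([3H]U-69593) sites. Ka = 1/Ki. Relative affinity (%) = Ka for the subtype / (Kaμ + Kaδ + Kaκ).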

Cavia porcellus [17] = organism: Cavia porcellus; assay: Effect of Corynantheidine (10 uM) on twitch contraction inhibited by morphine (1 uM) in guinea pig (P<0.001); type: functional
Cavia porcellus [18] = organism: Cavia porcellus; assay: % maximum inhibition is elicited when the response reaches plateau, calculated regarding electrically induced contraction in guinea pig ileum as 100% (P<0.001); type: functional; procedure, shortened: as §1
Cavia porcellus [19] = organism: Cavia porcellus; assay: Effect of Corynantheidine (1 uM) on twitch contraction inhibited by Verapamil (3 uM) in guinea pig; type: functional
Cavia porcellus [20] = organism: Cavia porcellus; assay: Effect of Corynantheidine (10 uM) on twitch contraction inhibited by Verapamil (3 uM) in guinea pig; type: functional
Cavia porcellus [21] = organism: Cavia porcellus; assay: Effect of Corynantheidine (1 uM) on twitch contraction inhibited by morphine (1 uM) in guinea pig (P<0.05); type: functional
Mu-type opioid receptor = Mu-type opioid receptor (Cavia porcellus, UniProt P97266); assay: Binding affinity using guinea pig brain membrane preparations, towards Opioid receptor mu 1 using [3H]- DAMGO as radioligand
Procedure, shortened: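 Guinea pig whole-brain (minus cerebellum) membranes in 50 mM Tris-HCl pH 7.4 with 1 nM radioligand. [3H]DPDPE incubated 2 h and [3H]DAMGO 1.5 h, both at 25 °C. Nonspecific binding defined with 1 μM naltrindole (DPDPE) or 1 μM DAMGO (DAMGO). GF/B filtration, scintillation counting. 6–9 inhibitor concentrations; Ki by Cheng–Prusoff, given as pKi. 3–5 curves, each in triplicate.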

Cavia porcellus [22] = organism: Cavia porcellus; assay: Effect of Corynantheidine (1 uM) on twitch contraction inhibited by Atropine (0.1 uM) in guinea pig; type: functional
[23] = molecular target: Kappa-type opioid receptor (Cavia porcellus, UniProt P41144); assay: Binding affinity using guinea pig brain membrane preparations, towards Opioid receptor kappa 1 using [3H]- U-69,593 as radioligand
[24] = system: Delta-type opioid receptor; assay: Relative affinity evaluated for Opioid receptor delta 1; conditions: Cavia porcellus; procedure, shortened: as §2
Cavia porcellus [25] = organism: Cavia porcellus; assay: activity evaluated by its ability to inhibit the electrically induced twitch contraction in guinea pig ileum, which is reversed by naloxone (300 nM); type: functional; procedure, shortened: as §1
Cavia porcellus [26] = organism: Cavia porcellus; assay: % maximum inhibition is elicited when the response reaches plateau, calculated regarding electrically induced contraction in guinea pig ileum as 100% (P < 0.001); type: functional; procedure, shortened: as §1
Cavia porcellus [27] = organism: Cavia porcellus; assay: activity evaluated by its ability to inhibit the electrically induced twitch contraction in guinea pig ileum, which is reversed by naloxone (300 nM) (P < 0.001); type: functional; procedure, shortened: as §1

Chain of Mu-type opioid receptor (Cavia porcellus) (P97266 whole entry): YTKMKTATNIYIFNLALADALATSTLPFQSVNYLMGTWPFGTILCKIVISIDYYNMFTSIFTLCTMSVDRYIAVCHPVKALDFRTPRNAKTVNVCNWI
Chain of Mu-type opioid receptor (P97266 whole entry): as above
Chain of Kappa-type opioid receptor (P41144 whole entry): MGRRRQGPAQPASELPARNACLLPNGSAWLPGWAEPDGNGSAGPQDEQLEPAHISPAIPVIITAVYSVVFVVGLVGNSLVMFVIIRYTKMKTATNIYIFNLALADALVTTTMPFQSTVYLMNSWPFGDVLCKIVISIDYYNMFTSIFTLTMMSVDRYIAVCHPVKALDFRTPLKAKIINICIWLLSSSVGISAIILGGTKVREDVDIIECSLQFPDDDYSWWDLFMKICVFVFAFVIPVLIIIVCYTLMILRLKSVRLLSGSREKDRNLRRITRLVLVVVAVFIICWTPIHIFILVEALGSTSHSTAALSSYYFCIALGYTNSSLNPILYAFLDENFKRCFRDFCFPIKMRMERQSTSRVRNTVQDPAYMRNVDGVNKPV

**Q.** For `CC[C@@H]1CN2CC[C@@]3(OC)C(=Nc4cccc(OC)c43)[C@@H]2C[C@@H]1/C(=C\OC)C(=O)OC`, which Inhibition (Cavia porcellus [1]) is on record?
**A.** 70%

**Q.** And the Inhibition (Cavia porcellus [2])?
**A.** 60.9%

**Q.** What about the pD2 (Cavia porcellus [3]) of the same compound?
**A.** 6.45

**Q.** What about the Relative potency (Cavia porcellus [4]) of the same compound?
**A.** 19%

**Q.** `CC[C@@H]1CN2CCc3c([nH]c4cccc(OC(C)C)c34)[C@@H]2C[C@@H]1/C(=C\OC)C(=O)OC` was tested. Which NS (Cavia porcellus [5]) did it give?
**A.** non specific

**Q.** And the NS (Cavia porcellus [6])?
**A.** non specific

**Q.** What about the NS (Cavia porcellus [7]) of the same compound?
**A.** non specific

**Q.** And the NS (Cavia porcellus [8])?
**A.** non specific

**Q.** Which Contraction (Cavia porcellus [9]) does the source give for `CN1[C@@H]2CC[C@H]1C[C@@H](OC(=O)C(CO)c1ccccc1)C2` (some centres undefined) [ATROPINE] here?
**A.** 3.9%

**Q.** For `CC[C@@H]1CN2CC3=C(O)C4C(OC)=CC=CC4N=C3[C@@H]2C[C@@H]1/C(=C\OC)C(=O)OC` (some centres undefined), which Inhibition (Cavia porcellus [1]) is on record?
**A.** 85%

**Q.** What about the Inhibition (Cavia porcellus [10]) of the same compound?
**A.** 74.1%

**Q.** What about the pD2 (Cavia porcellus [3]) of the same compound?
**A.** 6.7

**Q.** What about the Relative potency (Cavia porcellus [4]) of the same compound?
**A.** 34%

**Q.** For `CC[C@@H]1CN2CCc3c([nH]c4cccc(OCOC)c34)[C@@H]2C[C@@H]1/C(=C\OC)C(=O)OC`, which NE (Cavia porcellus [11]) is on record?
**A.** inactive

**Q.** What about the NE (Cavia porcellus [12]) of the same compound?
**A.** inactive

**Q.** What about the NE (Cavia porcellus [13]) of the same compound?
**A.** inactive

**Q.** What about the NE (Cavia porcellus [14]) of the same compound?
**A.** inactive

**Q.** For `CC[C@@H]1CN2CCc3c([nH]c4ccccc34)[C@@H]2C[C@@H]1/C(=C\OC)C(=O)OC` [CORYNANRHEIDINE], which Contraction (Cavia porcellus [15]) is on record?
**A.** 6.3%

**Q.** What about the Relative affinity [16] of the same compound?
**A.** 95.8%

**Q.** What about the Contraction (Cavia porcellus [17]) of the same compound?
**A.** 109.2%

**Q.** And the Inhibition (Cavia porcellus [18])?
**A.** -18.1%

**Q.** And the Contraction (Cavia porcellus [19])?
**A.** 7%

**Q.** What about the Contraction (Cavia porcellus [20]) of the same compound?
**A.** 13.2%

**Q.** And the Contraction (Cavia porcellus [21])?
**A.** 43%

**Q.** What about the Inhibition (Cavia porcellus [1]) of the same compound?
**A.** -21%

**Q.** And the Ki (Mu-type opioid receptor)?
**A.** 72.4 nM

**Q.** And the Contraction (Cavia porcellus [22])?
**A.** 5.7%

**Q.** And the Ki [23]?
**A.** 2570 nM

**Q.** What about the Relative affinity [24] of the same compound?
**A.** 1%

**Q.** How did the pD2 (Cavia porcellus [25]) turn out when `CC[C@@H]1CN2CCc3c([nH]c4cccc(O)c34)[C@@H]2C[C@@H]1/C(=C\OC)C(=O)OC` was run?
**A.** 6.78

**Q.** What about the Relative affinity [16] of the same compound?
**A.** 99.6%

**Q.** And the Inhibition (Cavia porcellus [1])?
**A.** 57%

**Q.** What about the Ki (Mu-type opioid receptor) of the same compound?
**A.** 12 nM

**Q.** What about the Ki [23] of the same compound?
**A.** 2950 nM

**Q.** And the Relative affinity [24]?
**A.** < 0.1%

**Q.** And the Inhibition (Cavia porcellus [26])?
**A.** 49.4%

**Q.** And the Relative potency (Cavia porcellus [4])?
**A.** 41%

**Q.** `CC[C@@H]1CN2CC[C@@]3(O)C(=Nc4cccc(OC)c43)[C@@H]2C[C@@H]1/C(=C\OC)C(=O)OC` was tested. Which Relative affinity [16] did it give?
**A.** 83.3%

**Q.** What about the Inhibition (Cavia porcellus [1]) of the same compound?
**A.** 99%

**Q.** And the Ki (Mu-type opioid receptor)?
**A.** 13.5 nM

**Q.** And the pD2 (Cavia porcellus [27])?
**A.** 8.2

**Q.** And the Ki [23]?
**A.** 123 nM

**Q.** What about the Relative affinity [24] of the same compound?
**A.** 6.6%

**Q.** And the Inhibition (Cavia porcellus [10])?
**A.** 86.3%

**Q.** And the Relative potency (Cavia porcellus [4])?
**A.** 1071%

**Q.** For `CCOc1cccc2[nH]c3c(c12)CCN1C[C@@H](CC)[C@@H](/C(=C\OC)C(=O)OC)C[C@@H]31`, which NS (Cavia porcellus [5]) is on record?
**A.** non specific

**Q.** What about the NS (Cavia porcellus [6]) of the same compound?
**A.** non specific

**Q.** What about the NS (Cavia porcellus [7]) of the same compound?
**A.** non specific

**Q.** What about the NS (Cavia porcellus [8]) of the same compound?
**A.** non specific
